37 sequences from the array DNA melting data of Ke et al. (doi:10.1101/2024.01.08.574731) can be followed below.

Series [1] is described as follows: melting temperature; fluorescence melt of hairpins on a sequencing array, two-state fit, raised by 9.35 °C to match UV melts. As to conditions: sodium 0.088 M. The procedure, abridged: (§1)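 Library hairpins on a sequenced MiSeq flow cell carried annealed Cy3 and quencher oligos, and their Cy3 fluorescence was imaged in 50 mM Na-HEPES pH 8.0 with 25 mM NaCl, in 2.5 °C steps up to 60 °C. Signals were normalised to Cy3 before quenching and to control constructs. Melting temperature and folding enthalpy were obtained from bootstrapped two-state fits, combined by inverse-variance weighting across four replicates, and the fitted temperatures were then raised by 9.35 °C to match UV melts.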

The nature of series [2]: folding enthalpy; higher = less favourable; fluorescence melt of hairpins on a sequencing array, two-state fit. To be noted: sodium 0.088 M. The procedure, abridged:
as §1

As for GAGAGCGGAAACGCCCTC (((.(((....))).))), in series [1], the Tm came to 47.2 °C. In addition, in series [2], the folding enthalpy was -16.7 kcal/mol.
In the case of GTGGGAGGAAACTCCTGC (..((((....))))..), the Tm in series [1] turned out to be 37.8 °C. The folding enthalpy in series [2] is -17.4 kcal/mol.
Turning to GATCCTCCACAGGATC ((((((....)))))), the Tm in series [1] was 50.8 °C. The folding enthalpy in series [2] was -36 kcal/mol.
Consider GCCTCCGAAAGGATCGGC ((((((....)))..))), for which the Tm in series [1] is 45.3 °C. The folding enthalpy in series [2] was -24.2 kcal/mol.
The corresponding values for GATACCGAAAGGTTAATC ((((((....)))..))) are 25.3 °C and -11.1 kcal/mol.
For the sequence GTACGGGGAAACCTGTGC (.((.((....)).)).), the Tm in series [1] turned out to be 37.3 °C. Besides, the folding enthalpy in series [2] was -25.8 kcal/mol.
As for GTTTCCGAAAGGATTAAC ((((((....)))..))), in series [1], the Tm came out at 28.6 °C. For the same sequence, the folding enthalpy in series [2] is -11.6 kcal/mol.
The corresponding values for GGGCTGACGAAAGTCCCC (((..(((....)))))) are 42.8 °C and -18.1 kcal/mol.
Turning to GATACGGGAAACTGTGTC ((.((.(....).)).)), the Tm in series [1] came out at 33.6 °C. Further, the folding enthalpy in series [2] was -20.1 kcal/mol.
Taken in the same sequence, the figures for GCTCGGCGAAAGCCCCGC ((..(((....)))..)) were 44.6 °C and -4.44 kcal/mol.
Taken in the same sequence, the figures for GTATCAGGAAACTGATGC (.(((((....))))).) were 45 °C and -24.8 kcal/mol.
The corresponding values for GCAAGGACGAAAGTCTGC (((..(((....)))))) are 44.6 °C and -17.5 kcal/mol.
In the case of GATCTATTCCTAGATC ((((((....)))))), in series [1], the Tm was found to be 40.4 °C. Further, the folding enthalpy in series [2] is -29.9 kcal/mol.
As for GATCGTAGGGACGATC ((((((....)))))), the Tm in series [1] worked out at 56 °C. In series [2], the folding enthalpy was -31.6 kcal/mol.
Consider GCGGCAGGAAACTGTCGC (((.(((....))).))), for which the Tm in series [1] stood at 67.3 °C. Besides, the folding enthalpy in series [2] is -38.1 kcal/mol.
Taken in the same sequence, the figures for GAGGAGCGAAAGCTGCTC (((.(((....))).))) were 63.7 °C and -34 kcal/mol.
For the sequence GATCGAGAACTCGATC ((((((....)))))), the Tm in series [1] was 57 °C. Moreover, the folding enthalpy in series [2] is -37.6 kcal/mol.
The corresponding values for GTCACCGAAAGGTGAGAC ((((((....)))..))) are 48 °C and -10.3 kcal/mol.
The corresponding values for GTGTGCGAAAGCAAACAC ((((((....)))..))) are 51.7 °C and -24.1 kcal/mol.
Taken in the same sequence, the figures for GGGCACGAAAGTGCTCCC ((((((....)))..))) were 53.1 °C and -9.92 kcal/mol.
Regarding GCGATGCTCGC ((((...)))), the Tm in series [1] worked out at 54.9 °C. The folding enthalpy in series [2] was -14.1 kcal/mol.
As to GCCCAAGCGAAAGCTGGC (((..(((....)))))), the Tm in series [1] is 53.6 °C. Further, the folding enthalpy in series [2] is -17.6 kcal/mol.
As to GCTTTCGGAAACGGAAGC ((((.((....)).)))), in series [1], the Tm is 53.2 °C. In addition, the folding enthalpy in series [2] is -39.8 kcal/mol.
The corresponding values for GATCGGGTCCCGATC ((((((...)))))) are 56.7 °C and -46.5 kcal/mol.
The corresponding values for GCCGGGCGAAAGCACTGC ((.(.((....)).).)) are 50.8 °C and -18.6 kcal/mol.
With GATCGGGTGCCGATC ((((((...)))))), the Tm in series [1] was determined as 55.2 °C. Moreover, the folding enthalpy in series [2] is -49.1 kcal/mol.
The corresponding values for GATAGCGAAAGCTAAATC ((((((....)))..))) are 27.7 °C and -8.92 kcal/mol.
Turning to GCAGCAGGAAACTGCCGC ((.((((....)))).)), the Tm in series [1] worked out at 50.5 °C. Moreover, the folding enthalpy in series [2] is -27.8 kcal/mol.
With GTCAGTGGAAACATTGGC (.((.((....)).)).), in series [1], the Tm came to 30.6 °C. In addition, in series [2], the folding enthalpy was -26.2 kcal/mol.
Taken in the same sequence, the figures for GCTCAGCCGAAAGGCAGC (((..(((....)))))) were 41.1 °C and -13.1 kcal/mol.
As to GGTTCCGGAAACGGAGCC ((.((((....)))).)), the Tm in series [1] amounted to 58.4 °C. The folding enthalpy in series [2] was -41.6 kcal/mol.
Taken in the same sequence, the figures for GCCAAGCGAAAGCAGGGC (((..((....))..))) were 60.4 °C and -26.4 kcal/mol.
As for GATCGAGGTATCGATC ((((((....)))))), the Tm in series [1] amounted to 58.7 °C. Moreover, the folding enthalpy in series [2] was -39.6 kcal/mol.
GGTCACGGAAACGTAACC (((.(((....))).))): the Tm in series [1] amounted to 42.1 °C. Also, in series [2], the folding enthalpy was -31.5 kcal/mol.
The corresponding values for GAATGAGGAAACTCGTTC (((.(((....))).))) are 43.9 °C and -32.3 kcal/mol.
Taken in the same sequence, the figures for GCTCAGGGAAACCTGAAC (.(((((....))))).) were 37.7 °C and -17.4 kcal/mol.
The corresponding values for GACGATGCGAAAGCAGTC (((..(((....)))))) are 44 °C and -16.9 kcal/mol.
